# Measured values: article PMC13201524 (Journal of structural biology, 2025)
# Residue numbers refer to the chain shown, from its start. In names and notes the source's numbering stands. Entries after “also recorded” stand apart in the source; their conditions may differ. Where two headings read alike, the source gives them in different places.
# T1: mScn (Mus musculus, UniProt P11672)
# T1 sequence (P11672 with tags, fused parts or gaps): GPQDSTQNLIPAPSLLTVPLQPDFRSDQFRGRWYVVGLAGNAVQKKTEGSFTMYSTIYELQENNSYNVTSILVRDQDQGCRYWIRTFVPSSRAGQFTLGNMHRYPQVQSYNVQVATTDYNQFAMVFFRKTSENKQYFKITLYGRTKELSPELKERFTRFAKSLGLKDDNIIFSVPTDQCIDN
# B1: Y138A: hScn_C87S point mutant, best performing loss of binding mutant (protein, UniProt P80188 21-198, looked up, variant C87S Y138A)
# Neutrophil …: QDSTSDLIPAPPLSKVPLQQNFQDNQFQGKWYVVGLAGNAILREDKDPQKMYATIYELKEDKSYNVTSVLFRKKKCDYWIRTFVPGSQPGEFTLGNIKSYPGLTSYLVRVVSTNYNQHAMVFFKKVSQNREYFKITLAGRTKELTSELKENFIRFSKSLGLPENHIVFPVPIDQCIDG
# B2: T54R: hScn_C87S point mutant, best performing gain of binding mutant (protein, UniProt P80188 21-198, looked up, variant C87S T54R)
# Neutrophil …: B1 Neutrophil … with T54R, A138Y
# What was measured:
# mScn = biological target: T1, mScn; assay: 1H-15N Trosy HSQC NMR screening and titration on mScn; type: binding; conditions: FDA-approved drugs library and Vanderbilt discovery library; peak shifts of mScn
# How it was run: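 15N-labelled mScn was expressed in E. coli BL21(DE3) as a 6His-GB1 fusion, and the GB1 tag was cleaved with HRV3C. Screening used pools of 12 compounds (1 μl each of 10 mM DMSO stock) with 20 μM mScn in 100 mM sodium phosphate pH 6.0, 5 vol% D2O and 2 vol% DMSO. Hits were re-tested singly, then titrated with 50 μM mScn (5 vol% DMSO) at protein:ligand ratios from 1:0 to 1:10.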
# [1] = ref Gleiter and Mörike, 2002; Buter et al., 1999; cited from earlier work
# [2] = ref Gleiter and Mörike, 2002; Buter et al., 1999; cited from earlier work; remark: listed apart in the source
# hScn = conditions: read-out: binding affinity; ref Goetz et al., 2002; Hohlbaum et al., 2018; cited from earlier work
# [3] = Isothermal titration calorimetry; type: binding
# How it was run: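 Monomeric hScn C87S (and mutants) was expressed in E. coli on M9 medium and purified by Ni-NTA and size exclusion. The protein sat in the cell and the test compound in the syringe, both in matched 100 mM sodium phosphate pH 6.0 with 2% DMSO. Runs were at 25°C and 750 rpm: a 0.4 μL first injection, then at least 19 injections of 2 μL spaced 150 s. A ligand-into-buffer reference titration was run.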
molecule,measurement,setting,value
CCOc1nc2cccc(C(=O)O)c2n1Cc1ccc(-c2ccccc2-c2nc(=O)o[nH]2)cc1 [azilsartan],NMR screening / titration result in words,mScn,identified hits
CCOc1nc2cccc(C(=O)O)c2n1Cc1ccc(-c2ccccc2-c2nnn[nH]2)cc1 [candesartan],plasma protein binding,[1],exceeding 99%
same,NMR screening / titration result in words,mScn,tightest binding; also recorded: medium to low affinity
same,maximal plasma concentration,[2],around 0.227 μM
O=C(N[C@H]1COC(=O)[C@@H](NC(=O)c2cccc(O)c2O)COC(=O)[C@@H](NC(=O)c2cccc(O)c2O)COC1=O)c1cccc(O)c1O [enterobactin],Kd,hScn,0.41 ± 0.11 nM
CCCCC(=O)N(Cc1ccc(-c2ccccc2-c2nnn[nH]2)cc1)[C@H](C(=O)O)C(C)C [valsartan],NMR screening / titration result in words,mScn,identified hits
B1,increase of KD (decrease in binding affinity) compared to wild type,"[3]; ITC, candesartan",fivefold
B2,Kd,"[3]; read-out: ITC KD1, first binding event, value in nM",115 nM
same,Kd,"[3]; read-out: ITC- KD2, second binding event",3500 nM
